Bioassay records from PubChem BioAssay.
Shown are actives, neighbours in structure and some others; about 1.9% of the full set was active somewhere.
Hsp70 activator: switches on Hsp70 transcription. activation, % at 10 µM. HeLa Hsp70 promoter luciferase reporter, luminescence; scaled: vehicle 0, proteasome-inhibitor control 100%. hit rate 0.04% among 200,000. AID 1203;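 active = activation above the mean across all tested compounds plus 3 SD, cutoff set per campaign, cut at about 5.5% in these data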
HIF activator: HIF pathway transcriptional activation. U2OS HRE-luciferase reporter, luminescence; normalized: DMSO 0%, desferrioxamine 100%. activation, % at 7.5 µM (by protocol). hit rate 0.32% among 300,000. AID 1910;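 active = mean activation of at least 10% of the iron chelator positive control signal, with at least half of replicates also reaching 10%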
Rad51 HR inh: Rad51 (human) homologous recombination inhibition. inhibition, % at 10 µM. Q06609. hRad51 DNA strand exchange, fluorescence dequenching. AID 1385. hit rate 0.085% among 200,000;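 active = inhibition above 40% at the single screening dose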
Target sequence (Q06609 whole entry, looked up): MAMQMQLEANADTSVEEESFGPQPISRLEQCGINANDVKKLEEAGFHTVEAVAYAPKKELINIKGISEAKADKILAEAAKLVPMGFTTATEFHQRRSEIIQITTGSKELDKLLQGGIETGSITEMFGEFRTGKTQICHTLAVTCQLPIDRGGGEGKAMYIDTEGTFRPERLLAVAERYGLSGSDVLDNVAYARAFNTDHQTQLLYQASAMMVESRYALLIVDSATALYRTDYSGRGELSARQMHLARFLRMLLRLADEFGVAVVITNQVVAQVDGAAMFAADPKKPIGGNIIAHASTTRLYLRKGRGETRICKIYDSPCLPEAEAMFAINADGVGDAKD
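System: hRad51 filaments on single-stranded DNA; reagent: Fluorescein- and BHQ1-tagged 47-mer duplex; compound dosing: one concentration, 10 µM final; timing: filaments 15 min 37 °C, then compound 30 min; measured by: fluorescein emission 520 nm, excitation 485 nm; benchmarks: per-plate controls and blanks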
ABHD5 PLIN5 PPI: ABHD5-PLIN5 protein interaction inhibition; Q00G26+Q8WTS1; Split G. princeps luciferase complementation, luminescence, 4 h; inhibition, % at 4 µM; hit rate 0.78% among 360,000;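 active = inhibition above the mean inhibition across every tested compound plus 3 SD, cut at about 22% in these data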
FXN GAA850 act: activators of GAA850 frataxin (FXN) promoter; HEK293 lucGAA850 FXN promoter luciferase reporter, 24 h; percent of 10 µM SAHA response; activation, % at 6 µM; hit rate 0.56% among 360,000; AID 540364;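 active = activation above the average of all compounds screened plus 3 SD, cutoff fixed separately per campaign, cut at about 7.5% in these data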
TAG inh: inhibitors of triacylglycerol accumulation | H9c2 cells, Nile Red lipid (TAG) fluorescence; cells loaded with 200 µM oleic acid | inhibition, % at 12.5 µM | hit rate 0.66% among 230,000;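 active = pattern-corrected inhibition of lipid staining of at least 50% with the nuclear-stain viability signal not falling by more than 50%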
A number is an active result; – = inactive; · = not tested or not shown.

SMILES	Hsp70 activator	HIF activator	Rad51 HR inh	ABHD5 PLIN5 PPI	FXN GAA850 act	TAG inh
CCCc1nc2oc3c(NCCCN(C)C)ncnc3c2c2c1CCCC2	·	–	–	–	–	62.7
Cn1cc(CN2CCC(C(=O)Nc3cccc(-c4cscn4)c3)CC2)cn1	·	73.2	·	–	–	–
OCc1nc2ccccc2n1/N=C/c1cccs1	·	–	–	–	–	–
Cn1c(=O)c2c(nc(SCC(=O)N3CCc4ccccc43)n2Cc2ccc(F)cc2)n(C)c1=O	–	·	·	·	·	·
CC1(Cc2ccc(OC(F)(F)F)cc2)C(=O)Nc2c(Cl)ccc(Cl)c21 (stereo unspecified)	·	·	·	–	–	–
Cn1c(=O)cc(OCC(=O)NCc2ccccn2)c2ccccc21	–	–	–	72.5	–	·
CC(C)CC(=O)CC1(O)C(=O)Nc2ccccc21 (stereo unspecified)	–	–	–	–	–	–
COc1ccc2nc(NC(=O)c3cccs3)sc2c1	·	21	–	–	–	–
Oc1ccc(N=C/C=C/c2cccc(Br)c2)cc1-c1nc2ccccc2s1	–	–	–	–	13.7	·
O=C1CCCN1C1CCN(Cc2ccccc2)S(=O)(=O)N1 (stereo unspecified)	·	·	·	–	·	·
Cc1ccc(CNC(=O)c2cc3c(=O)n4ccccc4nc3n(Cc3ccco3)c2=N)cc1	·	–	–	30	–	–
CCOc1ccc(N2C(=O)CC(Sc3nnnn3-c3ccccc3)C2=O)cc1 (stereo unspecified)	–	–	–	27	–	–
Cc1cc2nc(-c3cccc(Cl)c3)c(Cc3cccc(Cl)c3)n2c(C)c1Br	·	·	·	–	·	·
Cc1onc(-c2c(Cl)cccc2Cl)c1C(=O)N=C(N)N1CCCC1	·	28.2	–	–	–	–
COc1cc(-c2ccc3c(=O)c4ccccc4sc3c2)cc(OC)c1OC	·	·	·	–	–	–
COCc1c(C(=O)N/N=C(\C)c2ccc(Cl)s2)nnn1-c1nonc1N	·	29	·	–	–	·
COc1ccc(OC)c(S(=O)(=O)N(C)CC(=O)N2CCCCC2)c1	·	–	·	–	–	–
CC(C)(C)c1cc(Br)c(O)c(N=Nc2ccc(S(=O)(=O)N3CCOCC3)cc2)c1	–	–	·	–	–	85
ON=C1c2cc(OCCN3CCCCC3)ccc2-c2ccc(OCCN3CCCCC3)cc21	·	16.2	·	–	–	–
CC(C)c1ccc(NC(=O)c2ccc(Br)o2)cc1	–	–	–	–	–	–
C=C1C(=O)O[C@H]2[C@H]1[C@@H](O)CC(=C)[C@@H]1CC(=O)[C@@H](C)[C@H]21	·	–	·	–	9.3	·
Cn1c(CN2CCCC2)nc2cc(NS(=O)(=O)c3ccccc3)ccc21	–	–	–	–	–	·
Cc1ccc(C(=O)O)cc1NC(=O)CSc1nnc(-c2ccccc2F)n1C1CCCCC1	·	·	·	–	–	–
Cc1cccc(C)c1NC(=O)CSc1nnc(-c2ccco2)c(-c2ccco2)n1	–	–	–	23	–	–
CCOC(=O)CCS(=O)(=O)c1nc(-c2ccccc2)cc(C(F)(F)F)n1	–	10.0	–	58.4	–	74.3
SMILES	Hsp70 activator	HIF activator	Rad51 HR inh	ABHD5 PLIN5 PPI	FXN GAA850 act	TAG inh
COc1ccc(NC(=O)COC(=O)CCCN2C(=O)c3ccccc3C2=O)cc1Cl	–	–	·	–	–	·
CC(C)[C@@H]1CN=C(N)N1C[C@@H]1CCCN1C[C@H](C)N1C[C@@H](Cc2ccccc2)N(CCc2ccc(Cl)c(Cl)c2)C1=N	·	·	·	–	–	–
Cc1ccc(-c2nc(=S)c3c(n2Cc2ccco2)CC(C)(C)OC3)cc1	–	–	–	55	7.6	–
S=C(N/N=C/c1cccc2ccccc12)Nc1cccc(Cl)c1	·	219.8	–	–	–	–
C/C(=N\NC(=O)c1nnn(-c2nonc2N)c1-c1ccccc1)c1ccccc1O	·	33	·	–	–	·
CC1CCN(c2nc(-c3ccco3)c3c(c2C#N)CC(C)(C)OC3)CC1	–	–	–	23	–	–
O=C1CCCC[C@@H](O)[C@H](O)C[C@H](c2ccccc2)O1	·	·	·	–	·	·
COc1cc(OC)c2nc(C)c3c(c2c1)N(c1ccc(O)cc1)CC3	–	15.7	·	–	–	–
COc1ccc(Cc2nnc(SCC(=O)NC3CCCCC3)n2C)cc1	–	70	–	–	–	·
O=[N+]([O-])c1nn(-c2ccc3c(c2)OCCO3)n(O)c1=NCc1ccc(F)cc1	–	–	–	–	–	·
COc1cccc(C(C[N+](=O)[O-])c2c(C)[nH]n(-c3ccccc3)c2=O)c1 (stereo unspecified)	·	55.1	·	–	–	·
CCCCCCCCC[n+]1cccc2c3ccccc3ccc21	–	–	–	28.5	–	·
O=C1NC(=O)C(c2ccc(Cl)cc2Cl)N1 (stereo unspecified)	·	·	·	–	–	–
O=C1c2cccc3cccc(c23)C(c2nc3ccccc3[nH]2)N1C1CC1 (stereo unspecified)	·	·	·	–	·	·
Cc1nn(C2CCS(=O)(=O)C2)c(C)c1CN(C)C(=O)c1ccc(Cl)cc1 (stereo unspecified)	·	·	·	–	–	–
NC1=C(Br)C(=O)c2ncccc2C1=O	·	·	·	–	–	–
N#C/C(=C/c1ccc(N2CCOCC2)o1)c1ccc(Br)cc1	–	–	–	63	16	–
CC(C)Nc1nc(Cl)nc(N(C#N)CN2C(=O)c3ccccc3S2(=O)=O)n1	·	–	–	–	–	–
COc1ccc(NC2CCCN(C(=O)CSc3ccccc3)C2)cc1OC (stereo unspecified)	·	–	·	–	–	–
C=C1CC2(CC(c3ccccc3)OC(c3ccccc3)C2)OC1=O (stereo unspecified)	·	·	·	23	–	–
Cc1ccccc1NC(=O)c1cccc(NC(=O)c2ccccc2C(=O)O)c1	·	–	·	–	–	–
Cc1nc2ccccc2c(=O)n1/N=C/c1ccc2ccccc2c1O	·	10.8	·	–	–	–
Cc1ccc(C(=O)c2oc3ccccc3c2N)cc1	–	–	–	–	–	–
COCC#Cc1ccc2c(c1)O[C@@H](CN(C)S(=O)(=O)c1cccc(F)c1)[C@@H](C)CN([C@H](C)CO)S2(=O)=O	·	·	·	–	–	–
COc1cccc(-n2c(SCC(=O)N3CCOCC3)nc3c([nH]c4ccccc43)c2=O)c1	–	456.9	–	–	–	·
O=C(Nc1ccc(F)c(Cl)c1)c1ccc2c(=O)n3c(nc2c1)CCCCC3	–	–	–	–	–	–
CN1CCN(C2=C(Cl)C(=O)N(Cc3ccccc3)C2=O)CC1	–	–	52.4	–	–	·
